Assay results from the EternaBench riboswitch data.

Tested on: MS2 coat protein
Assay: apparent Kd, MS2 coat protein; higher = weaker binding; RNA-MaP array; FMN 200 µM where present
Procedure, shortened: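 Stalled E. coli RNA polymerase transcribed the designs on Illumina sequencing-chip clusters. SNAP-549-labelled MS2 coat protein was titrated from 0.7 or 1.5 nM, doubling to 3 µM, without and then with constant ligand, in 100 mM Tris-HCl pH 7.5, 80 mM KCl, 4 mM MgCl2, BSA, DTT, yeast tRNA and Tween-20. Per-cluster binding curves were fitted to green signal normalised to red-channel RNA signal and control-cluster median Fmax. The apparent Kd is the median of the filtered fits.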

[1] = designed as: OFF switch for flavin mononucleotide, no ligand
[2] = ligand present: flavin mononucleotide, designed as: OFF switch for flavin mononucleotide
[3] = designed as: ON switch for flavin mononucleotide, no ligand
[4] = ligand present: flavin mononucleotide, designed as: ON switch for flavin mononucleotide

Row | Sequence | apparent Kd [1] | apparent Kd [2] | apparent Kd [3] | apparent Kd [4]
1 | AGAGUGUCAGGAUAUCCUGCUGUGCGGAAUAUGUAUUCACGGGAGAAGGGACAUGAGGAUCACCCAUGUUUGAG | 20.6 nM | 20.8 nM | – | –
2 | UACUUGUUAGGAUAUCUUACAUUUGCAUCAUAGCAACCAUUGGAGAAGGGACAUGAGGAUCACCCAUGUUUGGU | 42.3 nM | 43.8 nM | – | –
3 | UGUUGUAUUACAGGAUAUCUAUGAUUUUUAUAUAGAGAAGGGUAUUCACAUGAGGAUCACCCAUGUAUAUACGAGGAAGUUGUG | – | – | 49 nM | 56 nM
4 | UGUACGUGAGGAUAUGGACGUAUCGAAGACAAGCUACGAUACCAGAAGGUACAUGAGGAUCACCCAUGUGGUUC | 376 nM | 370 nM | – | –
5 | UGUCGGAGCAGAGGAUAUACAUGAGGAUCACCCAUGUAAUAAAGUGAAGCCUGAAAACAGGCAAUGUAGAAGGCUGCUCCGACA | 11.5 nM | 85 nM | – | –
6 | GGUUACAAGUAAGGAUAUGCAUAUGAAACAUAUGCAGAAGGUACAUGAGGAUCACCCAUGUUAUUGCAAAGCGAAUAAGUAACC | 15.6 nM | 20.9 nM | – | –
7 | CCAAGAAUAGGAUAUACACCGUGUCAGCUUUUAUAUAUCGCACAUGAGGAUCACCCAUGUAGAAGGGUUCUCUC | 676 nM | 564 nM | – | –
8 | UUGGACGUCGUAGGAUAUGUAGGAUAUUCCUACAUGAGGAUCACCCAUGUUGACAUGGAAGAAGGACAGGAGGACGAUGUCCAU | – | – | 346 nM | 7.82 nM
9 | CAGUACUGAGGAUAUACAUGAGGAUCACCCAUGUGUUCCAGCUAGGAAACUAGCAAUAGUAGAAGGCAGUACUG | 20.1 nM | 315 nM | – | –
10 | GAUCAACAUGAGGAUCACCCAUGUGAGGAUAUGAUACUAUGUACUUCGGUACAUAGUAUCAGAAGGCAUGUAAA | 50.1 nM | 42.5 nM | – | –
11 | CAAAAGGAAGGAUAUGCAUCGGGAGGUGCUCAGCAUCAAAUACAUGAGGAUCACCCAUGUAGAAGGUCUGAAAA | 32.1 nM | 85.7 nM | – | –
12 | CUGUUUUUCGCAGGAUAUGCUCCUCCUUUAUUUGCAGAAGGGCGUUAAACAUGAGGAUCACCCAUGUAUGGUAAUGACUUUUUC | 20.6 nM | 67.8 nM | – | –
13 | AGUAACAUACUCAACAUGAGGAUCACCCAUGUACUCUCUUGUAAGGAUAUACAUUCGUAUUGAUAGUAGAAGGUACCAAUUAAG | – | – | 53.5 nM | 57.4 nM
14 | UUAAAUCAUGUAGGAUAUGCAUGGCGAAGCUACGCAGAAGGACAUGAGGAUCACCCAUGUGCUAGCUACCGGAGACGGUGGCAA | 57.7 nM | 195 nM | – | –
15 | GCCAUCGCAUGAGGAUAUGGCACCGUUUCGGUGCCAGAAGGCAUGUCAUAAGACAUGAGGAUCACCCAUGUGGUUAAGAUGGCA | – | – | 865 nM | 50.9 nM
16 | UUAAAUCAUGUAGGAUAUGCAUGGCGAAGCUACGCAGAAGGACAUGAGGAUCACCCAUGUUAUAGCUACCGAGUUCGGUGGCAA | 109 nM | 224 nM | – | –
17 | UGUUGUAUUACAGGAUAUCUAGUAUUUUGAUUUAGAGAAGGGUAUUCACAUGAGGAUCACCCAUGUAUAUACGAGGAAGUUGUG | – | – | 52.4 nM | 57.4 nM
18 | GGGCGUAAUACAUGAGGAUCACCCAUGUCAGAAAGGGUAAUCAGAAGGUACUAUUAGAGAAAGAGUAAGGAUAUGAAUACGCCC | – | – | 876 nM | 169 nM
19 | UAUCCGCUAGGAUAUACUAUAUUGUCCUCGUGAGUGAUGCUACAUGAGGAUCACCCAUGUAGAAGGAGCGCGUG | 27.3 nM | 30.6 nM | – | –
20 | AUUUCGUUAUCAGGAUAUGGACAGGCCUGUCCGUAUUGAGACAGUAACAUGAGGAUCACCCAUGUCCAGAAGGGAUCGAAGUAU | 57 nM | 46.7 nM | – | –
21 | ACGUCGAGCCAGAAGGCAACAUGAGGAUCACCCAUGUAGUCCGGCUCGUGUUGAGGAUAUGGCACCCGCGCGGAAGGCGCAGGU | 5.12 nM | 6.62 nM | – | –
22 | AGUAUUGUAGGGUAUCCAACAUGAGGAUCACCCAUGUACCAGAGAAGGACCCAGGCAUUGCUUGGGUAGGAUAUCUGCGCAUCA | 18.4 nM | 193 nM | – | –
23 | GUAGCUAUUAUUAUACAUGAGGAUCACCCAUGUUACAUGUGUAAGGAUAUUGAAGUUAUUAUUAUCAAGAAGGUACUAUGCUAC | – | – | 15.5 nM | 8.71 nM
24 | AAAACGUGAGGAUAUCCAAUAUAUGACAUGAGGAUCACCCAUGUUUCCACUCGUACCUCCGGAGAAGGCACUUUUU | 54.6 nM | 44.9 nM | – | –

Row | Sequence | apparent Kd [1] | apparent Kd [2] | apparent Kd [3] | apparent Kd [4]
25 | GUCCCAGCUGAGGAUAUUAUCUGGCUCGACCGAUAAGAAGGCAGUACAUGAGGAUCACCCAUGUGGUUCGUUCG | 31.5 nM | 70.7 nM | – | –
26 | UAACAUACAAAUAUACAUGAGGAUCACCCAUGUUUGUUGGGAAGAAGGGUAACUAUAUUACAUAUACAGGAUAUUUAACAUACU | – | – | 15.1 nM | 11.7 nM
27 | UAUGUAUUCGUAGGAUAUCCGUCGCCACCGUGUGGAGAAGGACGAACAUGAGGAUCACCCAUGUAUCAUGGUGUAGACAAUUUU | 77 nM | 135 nM | – | –
28 | UUGGACUACGUAGGAUAUGUAGGAUAUUCCUACAUGAGGAUCACCCAUGUUAGCAUGGAAGAAGGACAGAAGGACGUGGUCCAU | – | – | 1360 nM | 15.8 nM
29 | GAAAUACAUGAGGAUCACCCAUGUAAGGAUAUGCUAGCGGUCGGCUGACUGACUGCUAGCAGAAGGUACAUGAU | 80.9 nM | 108 nM | – | –
30 | AGCGGAUUGUAGAAGGGUGACAUGAGGAUCACCCAUGUUCAAAUGCGAUUUACGGUAAUUGAUCCACAGGAUAUACUGUCCGAG | – | – | 942 nM | 266 nM
31 | AUAUCUCUGUAAGGAUAUAGAUGGUGUAAGCCUCCGACAUGAGGAUCACCCAUGUUAUAUGUUGUCUAGAAGGUACAGUGUCGG | – | – | 1110 nM | 898 nM
32 | GUACUGUAGUGAGGAUAUACGAGAACGAUAGUUCGGCGAUCCAAUUAUACAUGAGGAUCACCCAUGUAGAAGGCACUUCAGUAC | 10.8 nM | 30.6 nM | – | –
33 | GCUCUGCGAGGAUAUACAUGAGGAUCACCCAUGUGCGAGUUACUUGUGAGGUCGGUUGGUAGAAGGCGCGGAGG | 106 nM | 89.8 nM | – | –
34 | ACGACUAGAGGAUAUACAUGAGGAUCACCCAUGUAACUGUCAGGAGACUGACGGAGAUGUAGAAGGCUAGUCGA | 16.6 nM | 39.2 nM | – | –
35 | UUUUAGCGAGGAUAUACAUUUUUUUUAUUAUCCUCAUUAUUACAUGAGGAUCACCCAUGUAGAAGGCGCAUUUU | 41 nM | 139 nM | – | –
36 | GCGCGGAACCUAGGAUAUCCGGCAUGGACGGGUGGUAGGUCUCCCACAUGAGGAUCACCCAUGUAGGAGAAGGAGGAUCACGGG | 6.17 nM | 6.83 nM | – | –
37 | AUUCGACAUGAGGAUCACCCAUGUAAGGAUAUGAUAGUUCUGAUAAGGGCUAGCCUAUUCAGAAGGUACGUGGC | 35.5 nM | 31.4 nM | – | –
38 | CAUCAGUGAGGAUAUCGGGCCUGUGGCUGCUCAGCCCGGUUCGAGAAGGCACAUGAGGAUCACCCAUGUGACGU | 20.4 nM | 46.8 nM | – | –
39 | AGAUGUGAACAUGAGGAUCACCCAUGUGACUAGGUAUAUUUCAGAAGGCAUUUAUAGAGAUUAUAUGAGGAUAUGAAGUUUUAA | – | – | 12.7 nM | 6.59 nM
40 | CGCUAAGAGAACGAUACGAGAAGACAUGAGGAUCACCCAUGUAGAAGGACAACGGAAUAAACGUUGUAGGAUAUACAUUUAGCG | 16.9 nM | 19.8 nM | – | –
41 | AGCCUAGCAGGAUAUGCUCAAGAUUACAUGAGGAUCACCCAUGUGACUGGUUGUUGUCUUGCAGAAGGGCUAGGGA | 20.6 nM | 46.8 nM | – | –
42 | ACAUACAUUCGAGGAUAUCGGUGAUUUAUUUUACGAGAAGGCGAUUUAAGAUUUAUUAUUUUAGACAUGAGGAUCACCCAUGUA | – | – | 27.7 nM | 24.5 nM
43 | AAGUAACAUGAGGAUCACCCAUGUGAGGAUAUGAUUUAAGUUGUAAAAGUAAUAAAGGUCAGAAGGUAUGUGAA | 62.1 nM | 61.1 nM | – | –
44 | UGACGGAGCAGAGGAUAUACAUGAGGAUCACCCAUGUAAGAUCUCCAGGAAACUGGAGAUCAAAUGUAGAAGGCUGCUCCGUCA | 18.1 nM | 56 nM | – | –
45 | GUAUUUGAAGUAAGGAUAUGCCUCUGGAAACGGAGGUAGAAGGUACAUGAGGAUCACCCAUGUUUCUCUUUUGG | 16 nM | 23.3 nM | – | –
46 | GCGAUUUUGUAAGGAUAUACACCAGUUUCAAGUGUAGAAGGUACUUACAUGAGGAUCACCCAUGUAUACUUGGAUAAUAGUCGC | – | – | 17.4 nM | 17.5 nM
47 | CGCUAGUCAGGAUAUACGAACAUGUCACAAGACGUGAAGGGACAUGAGGAUCACCCAUGUAGAAGGGACUAGCA | 44.1 nM | 171 nM | – | –
48 | AAUACAUGAGGAUCACCCAUGUAAAGAUCUGUUAAUAGAUGUGAGGAUAUACUAAAUUUUAGGUAGUAGAAGGCACUGGGUACA | – | – | 22.1 nM | 26 nM
